ChEMBL document CHEMBL1122145, “Prostaglandins and congeners, 29. (16RS)-(+/-)-15-Deoxy-16-hydroxy-16-vinyl-prostaglandin E2, an orally and transdermally active hypotensive agent of prolonged duration” (1982)

Tests used:
Assay type in all cases: functional
Rattus norvegicus [1] = test: Intravenous antihypertensive effect in conscious, spontaneously hypertensive rats a dose of 30 ug/kg
How it was run: (§1)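 Male Okamoto spontaneously hypertensive rats (about 300 ± 20 g), restrained supine. The iliac artery was cannulated to a pressure recorder. After a stabilization period, the sodium salt was injected into the lateral caudal vein: acid dissolved in absolute ethanol, neutralized with 0.6 M NaHCO3, diluted in saline. Maximum fall in mean arterial blood pressure (mmHg), mean of two experiments.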

Rattus norvegicus [2] = test: Intravenous antihypertensive effect in conscious, spontaneously hypertensive rats a dose of 100 ug/kg; how it was run: as §1
Rattus norvegicus [3] = test: Intravenous antihypertensive effect in conscious, spontaneously hypertensive rats, Duration of action was determined at a compound dose of 30 ug/kg; 45-50
Rattus norvegicus [4] = test: Intravenous antihypertensive effect in conscious, spontaneously hypertensive rats a dose of 10 ug/kg; how it was run: as §1
Rattus norvegicus [5] = test: Intravenous antihypertensive effect in conscious, spontaneously hypertensive rats, Duration of action was determined at a compound dose of 100 ug/kg
Rattus norvegicus [6] = test: Intravenous antihypertensive effect in conscious, spontaneously hypertensive rats, Duration of action was determined at a compound dose of 10 ug/kg; 30-45
Rattus norvegicus [7] = test: Intravenous, antihypertensive effect in conscious, spontaneously hypertensive rats, Duration of action was determined at a compound dose of 300 ug/kg; 25-30
Rattus norvegicus [8] = test: Intravenous antihypertensive effect in conscious, spontaneously hypertensive rats a dose of 500 ug/kg; how it was run: as §1
Rattus norvegicus [9] = test: Intravenous, antihypertensive effect in conscious, spontaneously hypertensive rats, Duration of action was determined at a compound dose of 100 ug/kg; 10-20
Rattus norvegicus [10] = test: Intravenous antihypertensive effect in conscious, spontaneously hypertensive rats a dose of 300 ug/kg; how it was run: as §1
Rattus norvegicus [11] = test: Intravenous antihypertensive effect in conscious, spontaneously hypertensive rats, Duration of action was determined at a compound dose of 10 ug/kg
Rattus norvegicus [12] = test: Intravenous, antihypertensive effect in conscious, spontaneously hypertensive rats, Duration of action was determined at a compound dose of 500 ug/kg; 25-30
Rattus norvegicus [13] = test: Intravenous, antihypertensive effect in conscious, spontaneously hypertensive rats, Duration of action was determined at a compound dose of 30 ug/kg

| Compound | Max lowering MABP (Rattus norvegicus [1]) [mmHg] | Max lowering MABP (Rattus norvegicus [2]) [mmHg] | Duration (Rattus norvegicus [3]) [min] | Max lowering MABP (Rattus norvegicus [4]) [mmHg] | Duration (Rattus norvegicus [5]) [min] | Duration (Rattus norvegicus [6]) [min] | Duration (Rattus norvegicus [7]) [min] | Max lowering MABP (Rattus norvegicus [8]) [mmHg] | Duration (Rattus norvegicus [9]) [min] | Max lowering MABP (Rattus norvegicus [10]) [mmHg] | Duration (Rattus norvegicus [11]) [min] | Duration (Rattus norvegicus [12]) [min] | Duration (Rattus norvegicus [13]) [min] |
| --- | --- | --- | --- | --- | --- | --- | --- | --- | --- | --- | --- | --- | --- |
| C=CC(O)(C/C=C/C1[C@H](O)CC(=O)[C@@H]1C/C=C/CCCC(=O)O)CCCC (stereo partly specified) | 55 | 65 | 45 | 30 | >200 | 30 | – | – | – | – | – | – | – |
| CCCCC[C@H](O)/C=C/[C@H]1[C@H](O)CC(=O)[C@@H]1C/C=C\CCCC(=O)O [DINOPROSTONE] | 72 | 72 | – | 60 | – | – | 25 | 50 | 10 | 70 | <5 | 25 | <5 |
